From ChEMBL document CHEMBL1144844, “Synthesis and characterization of 5,6,7,8-tetrahydroquinoline C5a receptor antagonists” (Bioorg Med Chem Lett, 2008)

Columns and labels:
[1] = target: T1, C5a anaphylatoxin chemotactic receptor 1 (Homo sapiens, UniProt P21730); assay: Antagonist activity at human C5a receptor in U937 cells assessed as inhibition of anaphylatoxin-induced intracellular calcium mobilization; assay type: functional, cell-based, U-937
T1 sequence (P21730 whole entry): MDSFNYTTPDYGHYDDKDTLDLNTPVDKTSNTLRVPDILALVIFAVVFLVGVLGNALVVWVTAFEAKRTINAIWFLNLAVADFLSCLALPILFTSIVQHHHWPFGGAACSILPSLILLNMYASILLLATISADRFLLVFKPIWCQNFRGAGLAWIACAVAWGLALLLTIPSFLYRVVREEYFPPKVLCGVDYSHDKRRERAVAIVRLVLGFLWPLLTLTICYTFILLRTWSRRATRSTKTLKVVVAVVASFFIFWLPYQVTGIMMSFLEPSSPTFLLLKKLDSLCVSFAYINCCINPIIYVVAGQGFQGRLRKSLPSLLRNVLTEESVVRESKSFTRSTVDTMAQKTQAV

[2] = target: T1, C5a anaphylatoxin chemotactic receptor 1; assay: Displacement of [125I]C5a from human C5a receptor in U937 cells; assay type: cell-based, U-937
[3] = Metabolic stability in human liver microsomes; assay type: ADME, Microsome
[4] = Metabolic stability in human liver microsomes after 10 mins; assay type: ADME, Microsome; conditions: read-out: Stability
[5] = Cmax in rat at 10 mg/kg, po; assay type: ADME, organism-based; set-up: dose 10 mg/kg, route oral; conditions: in vivo
Procedure, shortened: (§1)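 Rat pharmacokinetics with single doses: oral at 10 mg/kg and intravenous at 2 mg/kg, n = 4. Cmax and half-life were taken from the oral arm, and bioavailability from comparison of the oral and intravenous exposures.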

[6] = Half life in rat at 10 mg/kg, po; assay type: ADME, organism-based; set-up: dose 10 mg/kg, route oral; conditions: in vivo; procedure, shortened: as §1
[7] = Oral bioavailability in rat at 10 mg/kg; assay type: ADME, organism-based; conditions: in vivo; procedure, shortened: as §1
[8] = Clearance in rat at 2 mg/kg, iv; conditions: in vivo

Row | Compound | IC50 [1] [nM] | other results
1 | CCc1cccc(CC)c1-c1cc(OC)c2c(n1)CCCC2N1CCc2ccccc2C1 (stereo unspecified) | 1100 | 
2 | CCc1cccc(CC)c1-c1ccc2c(n1)CCCC2N(CC)c1cccc2ccccc12 (stereo unspecified) | > 10000 | 
3 | CCc1cccc(CC)c1-c1cc(OC)c2c(n1)CCCC2N(CC)c1cccc2c1CCCC2 (stereo unspecified) | 220 | 
4 | CCc1cccc(CC)c1-c1cc(OC)c2c(n1)CCCC2N1CCc2c(cccc2C(F)(F)F)C1 (stereo unspecified) | > 10000 | 
5 | CCNC1CCCc2nc(-c3c(CC)cccc3CC)cc(OC)c21 (stereo unspecified) | > 10000 | 
6 | CCc1cccc(CC)c1-c1cc(OC)c2c(n1)CCCC2N(C)c1cccc2ccccc12 (stereo unspecified) | 170 | 
7 | CCN(c1cccc2ccccc12)C1CCCc2nc(-c3ccccc3)cc(OC)c21 (stereo unspecified) | > 10000 | 
8 | CCN(c1cccc2ccccc12)C1CCCc2nc(-c3ccsc3)cc(OC)c21 (stereo unspecified) | > 10000 | 
9 | CCN(c1cccc2ccccc12)C1CCCc2nc(-c3ccccc3C(C)C)cc(OC)c21 (stereo unspecified) | 1700 | 
10 | CCc1ccccc1-c1cc(OC)c2c(n1)CCCC2N(CC)c1cccc2ccccc12 (stereo unspecified) | 650 | 
11 | CCN(c1cccc2ccccc12)C1CCCc2nc(-c3ccc4c(c3)OCO4)cc(OC)c21 (stereo unspecified) | > 10000 | 
12 | CCN(c1cccc2ccccc12)C1CCCc2nc(-c3cccnc3)cc(OC)c21 (stereo unspecified) | > 10000 | 
13 | CCc1cccc(CC)c1-c1cc(OC)c2c(n1)CCCC2N(C)c1ccc2ccccc2c1 (stereo unspecified) | > 10000 | 
14 | CCc1cccc(CC)c1-c1cc(OC)c2c(n1)CCCC2N(C)c1c(C)ccc2ccccc12 (stereo unspecified) | 1500 | 
15 | CCN(c1cccc2ccccc12)C1CCCc2nc(-c3c(OC)cccc3OC)cc(OC)c21 (stereo unspecified) | 1800 | Ki [2]: 1200 nM
16 | CCc1cccc(CC)c1-c1cc(OC)c2c(n1)CCCC2N(CCO)c1cccc2ccccc12 (stereo unspecified) | 190 | Ki [2]: 180 nM
17 | CCN(c1cccc2ccccc12)C1CCCc2nc(-c3ccccc3-c3ccccc3)cc(OC)c21 (stereo unspecified) | > 10000 | 

Row | Compound | IC50 [1] [nM] | other results
18 | CCN(c1cccc2ccccc12)C1CCCc2nc(-c3c(C)cccc3C)cc(OC)c21 (stereo unspecified) | 130 | 
19 | CCc1cccc(CC)c1-c1cc(CC)c2c(n1)CCCC2N(C)Cc1cccc2ccccc12 (stereo unspecified) | > 10000 | 
20 | CCc1cccc(CC)c1-c1cc(CC)c2c(n1)CCCC2N(CC)Cc1ccccc1 (stereo unspecified) | > 10000 | 
21 | CCc1cccc(CC)c1-c1cc(OC)c2c(n1)CCCC2N1CCc2cc(OC)c(OC)cc2C1 (stereo unspecified) | > 10000 | 
22 | CCc1cccc(CC)c1-c1cc(OC)c2c(n1)CCCC2N(C)c1cccc2cc(OC)ccc12 (stereo unspecified) | 180 | 
23 | CCc1cccc(CC)c1-c1cc(OC)c2c(n1)CCCC2N(C)c1cccc2c(OC)cccc12 (stereo unspecified) | > 10000 | 
24 | CCc1cccc(CC)c1-c1cc(OC)c2c(n1)CCCC2N1CCc2ccc(C(F)(F)F)cc2C1 (stereo unspecified) | > 10000 | 
25 | CCc1cccc(CC)c1-c1cc(OC)c2c(n1)CCCC2N1CCc2cccc(C(F)(F)F)c2C1 (stereo unspecified) | 270 | 
26 | CCN(c1cccc2ccccc12)C1CCCc2nc(Cl)cc(OC)c21 (stereo unspecified) | > 10000 | 
27 | CCc1cccc(CC)c1-c1cc(OC)c2c(n1)CCCC2Nc1cccc2ccccc12 (stereo unspecified) | > 10000 | 
28 | CCc1cccc(CC)c1-c1cc(OC)c2c(n1)CCCC2N1CCc2ccc(OC)cc2C1 (stereo unspecified) | > 10000 | 
29 | CCc1cccc(CC)c1-c1cc(Cl)c2c(n1)CCCC2N(CC)c1cccc2ccccc12 (stereo unspecified) | 2000 | 
30 | CCc1cccc(CC)c1-c1cc(OC)c2c(n1)CCCC2N(CC)c1cccc2ccccc12 (stereo in doubt; 27) |  | half-life [3]: 0.9 h; remaining at 10 min [4]: 88%; Cmax [5]: 1300 nM; half-life [6]: 1.8 h; bioavailability [7]: 59%; clearance [8]: 31 mL/min/kg
31 | CCc1cccc(CC)c1-c1cc(OC)c2c(n1)CCCC2N[C@H]1CCCc2ccccc21 (stereo in doubt; 38) | 820 | 
32 | CCc1cccc(CC)c1-c1cc(OC)c2c(n1)CCCC2N[C@H]1CCCc2ccccc21 (stereo in doubt; 39) | 5500 | 
33 | CCc1cccc(CC)c1-c1cc(OC)c2c(n1)CCCC2N[C@@H]1CCCc2ccccc21 (stereo in doubt; 40) | 1900 | 
34 | CCc1cccc(CC)c1-c1cc(OC)c2c(n1)CCCC2N[C@@H]1CCCc2ccccc21 (stereo in doubt; 41) | 8100 | 
